Measurements published in ChEMBL document CHEMBL3124822, “Discovery of a rapidly metabolized, long-acting β(2) adrenergic receptor agonist with a short onset time incorporating a sulfone group suitable for once-daily dosing” (J Med Chem, 2014).

What was measured:
Hepatocyte [1] = experiment: Drug metabolism in human hepatocytes assessed as metabolite M7 formation at 12.5 uM after 2 hrs by LC-MS/MS analysis; assay type: ADME, cell-based
How it was run: (§1)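 Human hepatocytes incubated with substrate at 12.5 μM for 2 h. Products characterized by LC–MS/MS on a C18 column, 5–95% acetonitrile gradient in water with 0.1% formic acid over 8 min. Metabolites numbered by elution order. Abundance is semiquantitative from peak heights (low/medium/high), assuming equal analyte response.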

[2] = molecular target: Beta-2 adrenergic receptor (Homo sapiens, UniProt P07550); experiment: Agonist activity at human beta2 adrenoceptor transfected in CHO cells assessed as cyclic AMP accumulation after 45 mins by fluorescence polarization assay; assay type: functional, cell-based
Sequence of Beta-2 adrenergic receptor (P07550 whole entry): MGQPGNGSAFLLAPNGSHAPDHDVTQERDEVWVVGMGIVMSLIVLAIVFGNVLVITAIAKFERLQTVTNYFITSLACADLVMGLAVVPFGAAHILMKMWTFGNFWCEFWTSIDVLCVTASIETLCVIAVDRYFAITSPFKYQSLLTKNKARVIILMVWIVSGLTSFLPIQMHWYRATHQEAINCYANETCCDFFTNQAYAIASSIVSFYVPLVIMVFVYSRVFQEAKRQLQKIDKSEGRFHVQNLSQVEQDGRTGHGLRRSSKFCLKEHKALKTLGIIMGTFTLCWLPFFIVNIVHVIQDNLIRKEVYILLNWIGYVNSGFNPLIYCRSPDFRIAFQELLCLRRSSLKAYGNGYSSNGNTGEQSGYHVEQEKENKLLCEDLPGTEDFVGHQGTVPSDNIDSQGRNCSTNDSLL

[3] = Half life in beagle dog at 0.05 mg/kg, iv up to 8 hrs by LC-MS/MS analysis; assay type: ADME, organism-based, Canis lupus familiaris; design: dose 0.05 mg/kg, route intravenous; conditions: in vivo
How it was run: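 Beagle dogs dosed 0.05 mg/kg intravenously; plasma collected at various time points up to 8 h postdose.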

Hepatocyte [4] = experiment: Drug metabolism in human hepatocytes assessed as metabolite M1 formation at 12.5 uM after 2 hrs by LC-MS/MS analysis; assay type: ADME, cell-based; how it was run: as §1
[5] = Ratio of drug uptake from blood to plasma in human; assay type: ADME
How it was run: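 In vitro partitioning of the compound into the cellular fraction of rat, dog and human blood, reported as the blood:plasma ratio.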

Cytochrome P450 2C9 = Cytochrome P450 2C9 (Homo sapiens, UniProt P11712); experiment: Inhibition of human CYP2C9 expressed in Escherichia coli; assay type: ADME
Sequence of Cytochrome P450 2C9 (P11712 whole entry, canonical isoform): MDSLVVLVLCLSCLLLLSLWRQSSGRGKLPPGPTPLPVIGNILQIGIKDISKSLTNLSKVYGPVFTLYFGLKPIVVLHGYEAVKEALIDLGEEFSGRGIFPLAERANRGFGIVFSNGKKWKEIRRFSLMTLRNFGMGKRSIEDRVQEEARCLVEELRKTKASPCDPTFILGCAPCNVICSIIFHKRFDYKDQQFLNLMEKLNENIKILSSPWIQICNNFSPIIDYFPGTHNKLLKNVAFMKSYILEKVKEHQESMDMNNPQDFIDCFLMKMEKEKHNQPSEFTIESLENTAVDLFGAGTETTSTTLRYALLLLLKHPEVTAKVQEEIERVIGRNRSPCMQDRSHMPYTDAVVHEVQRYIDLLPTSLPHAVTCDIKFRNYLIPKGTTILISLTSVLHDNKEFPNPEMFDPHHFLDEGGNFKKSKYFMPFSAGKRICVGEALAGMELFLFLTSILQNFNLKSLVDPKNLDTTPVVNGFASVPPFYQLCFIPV
How it was run: (§2)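 Human CYP isoforms expressed in E. coli; IC50 from n = 3. Probe substrates diethoxyfluorescein and 7-benzyloxyquinoline are stated for CYP3A4.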

Cavia porcellus [6] = experiment: Bronchodilatory activity in guinea pig assessed as duration of action of inhibition of histamine-induced bronchoconstriction at EC90 administered via nebulization 2 mins prior to histamine challenge; assay type: functional
How it was run: (§3)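 Conscious guinea pigs, n = 24 per group, given test agonist as a nebulized solution in dimethylacetamide–saline vehicle (2 min nebulization) before histamine (10 mM, nebulized 1.3 min) in a whole-body plethysmograph. PenH recorded for 15 min as index of airway obstruction. Dose expressed as nebulizer concentration; duration taken as time to 50% recovery.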

Cytochrome P450 2C19 = Cytochrome P450 2C19 (Homo sapiens, UniProt P33261); experiment: Inhibition of human CYP2C19 expressed in Escherichia coli; assay type: ADME; how it was run: as §2
Sequence of Cytochrome P450 2C19 (P33261 whole entry): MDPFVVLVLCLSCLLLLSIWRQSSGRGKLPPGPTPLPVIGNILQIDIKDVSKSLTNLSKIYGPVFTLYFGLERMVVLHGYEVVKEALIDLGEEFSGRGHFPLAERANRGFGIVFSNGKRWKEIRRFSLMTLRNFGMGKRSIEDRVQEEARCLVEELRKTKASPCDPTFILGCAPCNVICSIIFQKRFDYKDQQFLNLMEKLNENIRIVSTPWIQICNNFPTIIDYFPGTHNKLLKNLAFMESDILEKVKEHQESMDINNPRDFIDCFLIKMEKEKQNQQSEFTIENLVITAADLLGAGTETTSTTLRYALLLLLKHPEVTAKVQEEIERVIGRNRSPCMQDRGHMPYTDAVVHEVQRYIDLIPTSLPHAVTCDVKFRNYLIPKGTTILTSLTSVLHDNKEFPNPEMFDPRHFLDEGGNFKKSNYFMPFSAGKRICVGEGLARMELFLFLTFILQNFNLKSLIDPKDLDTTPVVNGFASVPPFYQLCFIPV

[7] = Plasma clearance in Han Wistar rat at 0.25 mg/kg, iv up to 7 hrs by LC-MS/MS analysis; assay type: ADME, organism-based; design: dose 0.25 mg/kg, route intravenous
How it was run: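 Han Wistar rats dosed 0.25 mg/kg intravenously; plasma sampled at various times up to 7 h postdose. Clearance expressed as percentage of liver blood flow.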

[8] = Drug metabolism in human hepatocytes at 1 uM after 2 hrs by LC-MS/MS analysis; assay type: ADME, cell-based, Hepatocyte; conditions: read-out: Drug metabolism
How it was run: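 Human hepatocytes incubated with substrate at 1 μM for 2 h; percentage turnover of parent determined.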

[9] = Plasma protein binding in dog; assay type: ADME, cell-free, Canis lupus familiaris; conditions: read-out: PPB (converted)
[10] = molecular target: T1, 5-hydroxytryptamine receptor 1A (Homo sapiens, UniProt P08908); experiment: Binding affinity to human 5HT1A receptor
T1 sequence (P08908 whole entry): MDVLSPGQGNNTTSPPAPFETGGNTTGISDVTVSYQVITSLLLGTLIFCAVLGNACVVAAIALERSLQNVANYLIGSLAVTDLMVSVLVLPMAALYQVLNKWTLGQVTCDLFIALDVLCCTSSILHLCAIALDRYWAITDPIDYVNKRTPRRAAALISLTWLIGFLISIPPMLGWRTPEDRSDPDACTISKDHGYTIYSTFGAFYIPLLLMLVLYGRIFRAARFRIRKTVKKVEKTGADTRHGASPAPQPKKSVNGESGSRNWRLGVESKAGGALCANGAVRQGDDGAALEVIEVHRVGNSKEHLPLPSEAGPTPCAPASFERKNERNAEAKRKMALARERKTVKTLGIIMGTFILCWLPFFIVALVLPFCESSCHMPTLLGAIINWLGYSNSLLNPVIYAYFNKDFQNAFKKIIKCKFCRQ

Cavia porcellus [11] = experiment: Bronchodilatory activity in guinea pig assessed as duration of action of inhibition of histamine-induced bronchoconstriction at 10 times EC90 administered via nebulization 2 mins prior to histamine challenge; assay type: functional; how it was run: as §3
Cavia porcellus [12] = experiment: Bronchodilatory activity in guinea pig assessed as inhibition of histamine-induced bronchoconstriction administered via nebulization 2 mins prior to histamine challenge; assay type: functional; how it was run: as §3
L5178Y = experiment: Genotoxicity against mouse L5178Y cells in presence of rat liver metabolic activation system; assay type: toxicity, cell-based
How it was run: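 Acetate and 4-biphenylsulfonate salts screened in Ames and mouse lymphoma L5178Y assays, with and without a rat liver metabolic activation system.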

Drug metabolism (Hepatocyte [1]): Active
EC50 [2]: 2 nM
half-life [3]: 24 min
Drug metabolism (Hepatocyte [4]): Active
blood plasma ratio [5]: 0.65
IC50 (Cytochrome P450 2C9): > 10000 nM
IC50 (Cytochrome P450 2C19): > 10000 nM
clearance [7]: 53 mL/min/kg
metabolised at 2 h, 1 µM [8]: 90%
fraction unbound [9]: 0.03
IC50 [10]: 100 nM
EC90 (Cavia porcellus [12]): 10000 nM
Structure (SMILES): CC(=O)O.O=S(=O)(c1cccc(CCCCOCCCCCCNC[C@H](O)c2ccc(O)c(CO)c2)c1)C1CCCC1
Time (Cavia porcellus [6]): 20 h
Time (Cavia porcellus [11]): >24 h
Activity (L5178Y): Non-toxic
